# Assay outcomes (PubChem BioAssay)
# Sampled rows, rich in hits. Any-hit rate of the full collection: about 2%.
# Dynein cargo inh: inhibitors of GR-EGFP nuclear translocation, primary screen, dynein cargo transport inhibitor project, imaging, high-content, 3617.4 mouse cells; test concentration mostly 20 µM; stimulated with dexamethasone, 1 µM; active compounds read low; z-score, hits read low; hit rate 0.47% among 220,000;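 active means plate z-score of nuclear minus cytoplasmic receptor signal below a set negative limit, without overly bright fluorescence or cell loss, cut at about -3.5 in these data, passing the limit was not always enough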;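 further: z-score of nuclear minus cytoplasmic ring GR-EGFP intensity difference per well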
#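 medium = tetracycline-free induction medium containing charcoal-stripped FBS | also added = 1.0 µM final dexamethasone stimulus | schedule = 48 h induction, 1 h compound, 30 min dex at 37 °C | technique = fixed, Hoechst-stained cells imaged at 10x for EGFP | measure = GR-EGFP nuclear translocation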
# HSV replic up: enhancers of HSV replication in host cells, fold increase, host cell viability; hit rate 0.005% among 220,000; maximum fold increase; HSV replication augmentation in cells; in the data active means maximum fold increase above about 1.5; inconclusive means no clear call, values can overlap the other calls; tested in PC3 cells
# Ins promoter up: insulin promoter activators in MIN6 cells, imaging, high-content screening, mouse beta cells; z-score at 5 µM; MIN6 insulin promoter-GFP reporter; active compounds read high; hit rate 0.3% among 190,000;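 active means z-score above 3 at 5 µM with at least 500 cells counted in the well; inconclusive means wells under 500 cells, flagged as cytotoxic or low count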
# Furin inh: human furin inhibitors, primary screen, biochemical, fluorescence intensity | P09958 | purified furin, fluorogenic substrate cleavage | inhibition, % at 20 µM or 30 µM | hit rate 0.061% among 220,000; in the data active means inhibition above about 25%
# Target sequence (P09958 108-714 limits assumed): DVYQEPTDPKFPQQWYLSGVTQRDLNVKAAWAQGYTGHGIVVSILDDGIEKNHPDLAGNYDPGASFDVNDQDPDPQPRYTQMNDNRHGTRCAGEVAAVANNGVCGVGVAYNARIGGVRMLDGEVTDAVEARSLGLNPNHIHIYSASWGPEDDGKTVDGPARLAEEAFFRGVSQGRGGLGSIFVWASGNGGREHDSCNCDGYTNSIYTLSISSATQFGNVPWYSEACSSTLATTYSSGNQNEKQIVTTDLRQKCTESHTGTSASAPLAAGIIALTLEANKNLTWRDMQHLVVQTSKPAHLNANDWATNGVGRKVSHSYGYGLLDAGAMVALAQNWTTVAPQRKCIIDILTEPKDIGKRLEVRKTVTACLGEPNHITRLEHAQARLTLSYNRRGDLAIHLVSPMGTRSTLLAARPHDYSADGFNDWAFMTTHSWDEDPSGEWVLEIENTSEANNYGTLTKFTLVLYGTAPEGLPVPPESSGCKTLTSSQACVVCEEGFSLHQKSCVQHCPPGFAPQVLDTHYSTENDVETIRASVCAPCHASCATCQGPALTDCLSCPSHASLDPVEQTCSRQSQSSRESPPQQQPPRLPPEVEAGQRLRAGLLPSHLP
# Insulin prom inh: inhibitors of insulin promoter-driven GFP, primary screen, imaging, TRM-6 cells, eGFP reporter, cell count | hit rate 0.9% among 130,000 | inhibition, % at 2 µM | reporter expression induced with tamoxifen | AID 1273, 2008;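 active means inhibition above the mean plus 3 SD, with well images judged a real hit on visual review, cut at about 60% in these data, passing the limit was not always enough; inconclusive means inhibition over the cutoff but images rejected on review; inactive means inhibition not above the cutoff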
# Autophagy HCS: autophagy modulators in MEF cells, primary screen, imaging, high-content, MEF GFP-LC3 | calls only at 10 µM (by protocol) | MEF GFP-LC3 puncta imaging; test concentration mostly 10 µM | AID 463193, 2010 | hit rate 0.98% among 190,000;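 active means percentage of spot-positive cells more than 3 SD above its plate mean, without a fluorescence outlier flag or 80% toxicity; inconclusive means no clear call, values can overlap the other calls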;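 further: spot-positive cell cutoff set from DMSO-treated cells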
# Dynein inh conf: dynein cargo transport inhibitors, GR-EGFP translocation, confirmation, imaging, high-content imaging, GR-EGFP cells | shares compounds with Dynein cargo inh | 3617.4 GR-EGFP nuclear translocation imaging, dexamethasone-induced | calls only at 20 µM | hit rate 69% among 1,000 | AID 463116, 2010;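 active means inhibition of receptor movement into the nucleus at or above a set limit in both runs, with normal cell brightness and cell count; inconclusive means limit reached in only one run, brightness and count normal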;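 further: dexamethasone at 1 µM final in well for 30 min; nuclear minus cytoplasmic GR-EGFP mean intensity difference in channel 2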
# Numbers without * were called inactive; i = inactive; ? = inconclusive; · = no result shown; + = active, no number.
SMILES,Dynein cargo inh,HSV replic up,Ins promoter up,Furin inh,Insulin prom inh,Autophagy HCS,Dynein inh conf
COc1ccc(-c2c(C#N)c(N)nc3sc(C(=O)c4ccccc4)c(N)c23)cc1,-3.87,i,-0.47,-21.9,41.2,i,i
COc1ccc(NC(=O)c2c3c(nc4ccccc24)CCC3)cc1S(=O)(=O)N1CCOCC1,0.114,i,-0.25,-13.3,23.1,i,·
CC(C)COc1cc(=O)[nH]c(SCC(C)C)n1,-4.23*,i,-0.93,9.0,40.0,i,i
COc1ccc(-n2nc(C#N)c(Cl)cc2=O)cc1,-5.86*,i,?,-17.6,-3.7,i,+
N#C/C(=C\c1cccc([N+](=O)[O-])c1)C(=O)NCc1ccc(Cl)cc1,-6.8*,i,-0.29,-18.7,·,i,+
Cc1[nH]c2ccccc2c(=O)c1C(=O)/C=C/c1ccccc1,-6.05*,i,-0.33,-19.5,·,·,+
COC(CN(C(=O)CCl)C(C(=O)NC1CCCC(C)C1C)c1ccc(C)cc1)OC (stereo not given),-4.26*,i,-0.1,-5.7,0.0,i,+
O=C(NC1CCCC1)C(c1ccc(Cl)cc1)N(Cc1ccc(F)cc1)C(=O)CCl (stereo not given),-5.3*,i,·,-0.5,-26.3,i,+
Cc1ccccc1CN1CCN(S(=O)(=O)c2cccs2)CC1,-1.22,i,0.52,-7.6,·,i,·
O=C(CCN1CCN(c2ccccc2F)CC1)c1ccc(Br)cc1,-4.27*,i,0.44,-25.9,·,i,i
CC1(C)CC(=O)/C(=C\c2cccc([N+](=O)[O-])c2)C(C)(C)N1,-3.6*,i,·,-26.3,-44.4,i,+
CC(=O)/C(C=Nc1noc(C)c1Br)=C(\C)O,-0.593,i,2.02,-9.6,·,·,·
CSCCC(NC(=O)c1ccc(C(C)(C)C)cc1)C(=O)O (stereo not given),-0.182,i,-1.45,-23.2,-144.4,i,·
Cc1cc(C)c2c(=O)n(CC(=O)NCCCN3CCN(c4ccccc4F)CC3)sc2n1,-7.91*,·,1.45,-18.1,·,i,+
COc1ccc(/C=C/C2=CCN(Cc3ccc(OC)cc3)CC2)cc1,0.416,i,-0.57,-34.4,-23.1,i,·
CC(C)(C)c1nc(SCC(=O)N2CCCC2)c2ccccc2n1,-0.332,i,-0.32,-6.0,-28.6,i,·
COC(CN(C(=O)CCl)C(C(=O)NC1CCCCC1)c1ccc(Cl)cc1)OC (stereo not given),-4.13*,i,·,-23.3,·,i,+
COc1ccc(N2C(=O)CC(Sc3nnnn3-c3ccc(F)cc3)C2=O)cc1 (stereo not given),-3.96,i,-0.52,-17.6,·,i,+
COc1ccc(/C=C/C(=O)c2cc(F)ccc2OC(=O)c2ccccc2OC)cc1OC,-3.89*,i,·,-1.2,-150.0,i,+
Cc1cccc2cc3c(N)c(C#N)sc3nc12,0.455,i,0.14,-20.1,·,i,·
O=C(CCc1ccc(Oc2cc([N+](=O)[O-])cc([N+](=O)[O-])c2)cc1)N1CCCCC1,·,i,0.23,-13.2,·,i,·
N#Cc1cccc(NC(=O)CSc2ccc3c4c(cccc24)C(=O)c2ccccc2-3)c1,-6.01,·,·,-9.2,-233.3,+,+
COc1ccccc1N1C(=O)C=C(Sc2nc(C)cc(C)n2)C1=O,-3.95*,i,0.04,-21.5,·,·,+
CCCCNC1C(CC)C(CCC)C(C#N)(C#N)C1(C#N)C#N (stereo not given),-3.63*,i,0.76,-12.6,·,i,+
C/C(N)=C(/C#N)C(=O)COC(=O)c1ccccc1Oc1ccccc1,0.381,i,0.13,-28.7,·,i,·
SMILES,Dynein cargo inh,HSV replic up,Ins promoter up,Furin inh,Insulin prom inh,Autophagy HCS,Dynein inh conf
O=C(/C=C/c1ccccc1Cl)c1cccnc1,-4.21*,i,0.89,-20.6,-22.2,i,+
COc1ccc(N(C(=O)Cc2cccs2)C(C(=O)NC2CCCCC2)c2cccn2C)cc1OC (stereo not given),0.55,i,·,-3.9,-87.5,i,·
Cc1ccc(S(=O)(=O)C2(C(=O)NCc3ccc4c(c3)OCO4)CC2)cc1,-0.824,i,-0.66,-21.8,·,i,·
O=C(/C=C/c1cccnc1)/C=C/c1cccnc1,-6.44*,i,?,-11.9,·,·,+
O=c1c2ccccc2sn1-c1ccccc1,-5.19*,i,0.03,-18.7,6.9,i,+
CC1CCN(CC(CS(=O)(=O)c2ccc([N+](=O)[O-])cc2)N2CCC(C)CC2)CC1 (stereo not given),-4.67*,i,2.11,-16.2,·,·,+
O=c1nc(SCc2cccc(C(F)(F)F)c2)nc2ccccn12,0.129,i,0.72,-19.6,11.1,i,·
O=C(NC1CCCC1)C(c1ccc(F)cc1)N(Cc1ccc(Cl)cc1)C(=O)CCl (stereo not given),-3.73*,i,0.52,-1.3,-32.4,+,+
N#C/C(=C/c1ccc(N2CCCCC2)o1)c1cccc(F)c1,-4.28,i,·,-7.2,-13.3,?,i
C=CCNCCCOc1ccc(Cl)cc1C(C)(C)C,-6.67*,i,-0.09,-5.7,·,i,i
Cc1ccc(NC(=O)c2ccc(Cn3cc([N+](=O)[O-])cn3)cc2)c(C)c1,-0.49,i,-0.12,-17.8,-57.7,i,·
N#C/C(=C/c1ccc(N2CCCCCC2)o1)c1ccc(Cl)cc1,-6.15,i,·,-6.7,-53.9,?,i
COc1ccc(Nc2nc(N3CCCCC3)c3ccccc3n2)cc1,-0.0772,i,-1.86,-10.5,-10.0,i,·
Cc1cc(C)cc(Cn2ncc(Cl)c(Cl)c2=O)c1,-6.13*,i,-0.27,-25.9,15.6,i,+
CC(=O)Oc1ccc(OC(C)=O)c2c1CC(C)=C(C)C2,-0.446,?,-1.15,-16.6,·,·,·
Cc1c(C#N)c(NC(=O)CCl)n(Cc2cccs2)c1C,-5.25*,i,-1.31,-15.9,·,i,+
CC(=O)Nc1cccc(C(=O)/C=C/c2cccs2)c1,-3.67*,i,-0.06,-2.0,23.1,i,+
CN(C)S(=O)(=O)c1cccc(C(=O)N=C2N=C3C=CC(Cl)=CN3Cc3ccccc32)c1,1.18,i,0.41,-10.6,·,·,·
COc1ccc(Nc2ncnc3ccccc23)c(OC)c1,-0.883,·,·,-18.9,60.0,i,·
CN(C)S(=O)(=O)c1cccc(-n2sc3ccccc3c2=O)c1,-3.56*,i,-0.12,-17.7,·,i,i
C=C(C(=O)c1ccccc1)C(C(=C)C(=O)c1ccccc1)c1ccc(OC)cc1,-3.78*,i,-1.26,-5.1,·,·,+
CCN(C(=O)COC(=O)CNC(=O)c1ccc2ccccc2c1)C1CCS(=O)(=O)C1 (stereo not given),0.637,i,0.57,-6.2,·,i,·
CNC(=O)/C(C#N)=C/c1ccc(-c2ccccc2[N+](=O)[O-])o1,-0.864,i,-0.08,-7.9,·,i,·
COc1ccc(NC(=O)C(Cl)=C(Cl)Cl)cn1,-4.49*,i,-1.48,-8.4,54.5,i,+
